Laboratory results as given in ChEMBL document CHEMBL1122247, “2-(6-carboxyhexyl)cyclopentanone hexylhydrazone. A potent and time-dependent inhibitor of platelet aggregation” (1983).

Assays:
[1] = Tested for effect of plasma containing platelets (PRP) against arachidonic acid (500 uM) at 100 uM concentration; type: functional, Homo sapiens
Outline: (§1)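 Human platelet-rich plasma was pretreated 1 min with 25–100 μM agent, then challenged with arachidonic acid (500 μM) or U46619 (1 μM). Aggregation was followed turbidimetrically (Born) at 37 °C. Percent inhibition versus vehicle controls was read 3 min after agonist. Results are mean ± SEM from at least three separate blood donors.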

[2] = Tested for effect of plasma containing platelets (PRP) against arachidonic acid (500 uM) at 25 uM concentration; type: functional, Homo sapiens; outline: as §1
[3] = Tested for effect of plasma containing platelets (PRP) against arachidonic acid (500 uM) at 50 uM concentration; type: functional, Homo sapiens; outline: as §1
[4] = Tested for effect of plasma containing platelets (PRP) against U-46,619 (1 uM) at 50 uM concentration; type: functional, Homo sapiens; outline: as §1
[5] = Tested for effect of plasma containing platelets (PRP) against U-46,619 (1 uM) at 100 uM concentration; type: functional, Homo sapiens; outline: as §1
[6] = Tested for effect of plasma containing platelets (PRP) against platelet free plasma at 1 uM concentration; type: functional; settings: Homo sapiens
Outline: (§2)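 Hydrazone in ethanol was added to platelet-free plasma (100 μM final) and stirred. At 10-min intervals up to 1 h, aliquots were transferred to PRP (1 μM final). Aggregation to 500 μM arachidonic acid was then measured turbidimetrically at 37 °C. Controls had hydrazone added directly to PRP; seven donors.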

[7] = Tested for effect of plasma containing platelets (PRP) against platelet free plasma at 500 uM concentration; type: functional; settings: Homo sapiens; outline: as §2
[8] = Tested for effect of plasma containing platelets (PRP) against arachidonic acid at 0.1 uM concentration; type: functional; settings: Homo sapiens
[9] = Tested for effect of plasma containing platelets (PRP) against ADP at 100 uM concentration; type: functional; settings: Homo sapiens
Outline: (§3)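 In human PRP, 100 μM hydrazone was tested against aggregation induced by U46619 (1–3 μM) or ADP (5 μM). Aggregation was measured by the Born turbidimetric method at 37 °C over 3 min. Reagents were added as 10-μL aliquots per mL of PRP. Percent inhibition is averaged over nine donors.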

[10] = Tested for effect of […] against PGH-2 at 100 uM concentration; type: functional; settings: Homo sapiens, Plasma
[11] = Tested for effect of plasma containing platelets (PRP) against U-46,619 at 100 uM concentration; type: functional; settings: Homo sapiens; outline: as §3
[12] = Tested for effect of plasma containing platelets (PRP) against PGH-2 at 0.6 uM concentration; type: functional; settings: Homo sapiens
[13] = Tested for effect of plasma containing platelets (PRP) against arachidonic acid at 1 uM concentration; type: functional; settings: Homo sapiens
[14] = Time to complete inhibition of arachidonic acid (500 uM)-induced aggregation in platelet-rich plasma (PRP); settings: Homo sapiens
[15] = Tested for effect of plasma containing platelets (PRP) against U-46,619 (1 uM) at 25 uM concentration; type: functional, Homo sapiens; outline: as §1

| SMILES | Inhibition [1] [%] | Inhibition [2] [%] | Inhibition [3] [%] | Inhibition [4] [%] | Inhibition [5] [%] | inhibition at 1 µM [6] [%] | inhibition at 500 µM [7] [%] | inhibition at 0.1 µM [8] [%] | inhibition at 100 µM [9] [%] | inhibition at 100 µM [10] [%] | inhibition at 100 µM [11] [%] | inhibition at 0.6 µM [12] [%] | inhibition at 1 µM [13] [%] | time to complete inhibition at 500 µM [14] [min] | Inhibition [15] [%] |
| --- | --- | --- | --- | --- | --- | --- | --- | --- | --- | --- | --- | --- | --- | --- | --- |
| CCCCCC(=O)N/N=C1\CCCC1CCCCCCC(=O)O (stereo not drawn) | 98 | 8 | 17 | 6 | 30 | – | – | – | – | – | – | – | – | – | – |
| CCCCCCN/N=C1\CCCC1CCCCCCC(=O)O (stereo not drawn) | – | – | – | – | – | 29 | 100 | 44 | 6 | 89 | 4 | 6 | 99 | 27 | – |
| CCCCCCCN[C@H]1CCC[C@@H]1CCCCCCC(=O)O (relative stereo) | – | 100 | 100 | 98 | – | – | – | – | – | – | – | – | – | – | 76 |
